pKi: −log10 of the molar value. Some results are limits rather than exact numbers.

Broadly, the pKi is −log10 of the Ki, conventionally taken in molar units. A low value points to a high Ki.

The target in experiment [1] is T1, Cannabinoid receptor 1 (Homo sapiens, UniProt P21554). The experiment is described as follows: Displacement of [3H]CP-55940 from CB1 receptor at 10 uM. Background: Displacement assays read how much labelled ligand stays bound in the presence of the test substance.
For experiment [2], the target named is T2, Cannabinoid receptor 2 (Homo sapiens, UniProt P34972). The experiment is described as follows: Displacement of [3H]CP-55940 from CB2 receptor at 10 uM.
T2 sequence (P34972 whole entry): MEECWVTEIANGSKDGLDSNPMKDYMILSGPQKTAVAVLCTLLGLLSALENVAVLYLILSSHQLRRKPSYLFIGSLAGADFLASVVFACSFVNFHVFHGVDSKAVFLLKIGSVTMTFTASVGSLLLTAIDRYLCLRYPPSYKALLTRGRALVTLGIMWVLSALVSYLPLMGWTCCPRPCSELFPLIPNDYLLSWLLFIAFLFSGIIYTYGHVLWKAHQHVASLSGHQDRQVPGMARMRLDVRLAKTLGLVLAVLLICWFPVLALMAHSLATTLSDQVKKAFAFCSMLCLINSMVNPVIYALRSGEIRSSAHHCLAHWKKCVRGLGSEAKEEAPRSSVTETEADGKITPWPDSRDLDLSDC
Experiment [3] concerns the target T1, Cannabinoid receptor 1. The experiment is described as follows: Displacement of [3H]CP-55940 from CB1 receptor. In a few lines:
(§1)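 Radioligand competition binding at CB1 or CB2 with [³H]CP55940; CP55940 reference. Ki (nM) obtained from non-linear regression of competition binding isotherms (secondary assay).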

For experiment [4], the target named is T2, Cannabinoid receptor 2. The experiment is described as follows: Displacement of [3H]CP-55940 from CB2 receptor. The method, boiled down: as §1
Experiment [5] is described as follows: Selectivity ratio of Ki for CB1 receptor to Ki for CB2 receptor. The method, boiled down: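 Ratio of CB1 Ki to CB2 Ki, both from [³H]CP55940 competition binding (pH 7.4 Tris–HCl/EDTA/MgCl₂/BSA buffer) with Ki fitted by non-linear regression of competition isotherms.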

T1 sequence (P21554 whole entry): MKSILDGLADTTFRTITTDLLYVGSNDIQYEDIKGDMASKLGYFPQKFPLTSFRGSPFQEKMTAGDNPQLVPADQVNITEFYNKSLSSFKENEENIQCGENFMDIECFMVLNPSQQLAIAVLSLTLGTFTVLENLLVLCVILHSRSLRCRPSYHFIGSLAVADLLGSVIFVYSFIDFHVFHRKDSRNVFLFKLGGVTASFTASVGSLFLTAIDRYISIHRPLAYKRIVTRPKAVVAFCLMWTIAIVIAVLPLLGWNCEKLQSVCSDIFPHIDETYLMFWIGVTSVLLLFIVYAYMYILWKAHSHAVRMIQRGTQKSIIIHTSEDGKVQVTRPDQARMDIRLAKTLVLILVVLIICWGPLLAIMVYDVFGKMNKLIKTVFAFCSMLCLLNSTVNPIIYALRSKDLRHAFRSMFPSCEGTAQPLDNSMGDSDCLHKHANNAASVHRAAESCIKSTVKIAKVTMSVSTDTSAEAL

Take `CCCCCOc1c(OC)ccc2cc(C(=O)NCCc3ccc(OC)cc3)c(Cl)nc12`: the Activity is 71% in experiment [1] and 65.9% in experiment [2]. In addition, the pKi was below 5.00 in experiment [3] and 5.88 in experiment [4]. Further, the Ratio Ki in experiment [5] is above 7.51.

On to `CCCCCOc1c(OC)ccc2cc(C(=O)NCCc3ccc(F)cc3)c(Cl)nc12`, for which the figures for the Activity in experiment [1] and in experiment [2] were 64.8% and 104%, respectively. Moreover, the figures for the pKi in experiment [3] and in experiment [4] were 5.54 and 7.62, respectively. Moreover, in experiment [5], the Ratio Ki was determined as 121.

For the compound `CCCCCOc1c(OC)ccc2cc(C(=O)NCCc3ccc(Cl)cc3)c(Cl)nc12`, the Activity is 34.4% in experiment [1] and 74.1% in experiment [2]. The values for the pKi in experiment [3] and in experiment [4] were below 5.00 and 6.00, respectively. In experiment [5], the Ratio Ki was above 9.92.

Turning to `CCCCCOc1c(OC)ccc2cc(C(=O)NCCCc3ccccc3)c(Cl)nc12`, the Activity amounted to 66.3% in experiment [1] and 59.2% in experiment [2]. In addition, the pKi was below 5.00 in experiment [3] and 5.97 in experiment [4]. For the same compound, in experiment [5], the Ratio Ki was above 9.36.

Regarding `CCCCCOc1c(OC)ccc2cc(C(=O)NCCc3ccc(OC)cc3)c(=O)[nH]c12`, the Activity in experiment [1] came out at 68.7%; in experiment [2] it was 102%. The pKi in experiment [3] was 6.13; in experiment [4], 7.55. The Ratio Ki in experiment [5] turned out to be 26.2.

`CCCCCOc1c(OC)ccc2cc(C(=O)NCCc3ccc(Cl)cc3)c(=O)[nH]c12`: the Activity in experiment [1] is -9%; in experiment [2] it was 102%. Further, the results for the pKi in experiment [3] and in experiment [4] were below 5.00 and 8.03, respectively. Also, the Ratio Ki in experiment [5] was above 1070.

As for `CCCCCOc1c(OC)ccc2cc(C(=O)NCCc3ccc(F)cc3)c(=O)[nH]c12`, the Activity in experiment [1] was 26.3%; in experiment [2], 101%. Also, the pKi is below 5.00 in experiment [3] and 8.27 in experiment [4]. For the same compound, in experiment [5], the Ratio Ki was above 1850.

As for `CCCCCOc1c(OC)ccc2cc(C(=O)NCCc3ccccc3)c(Cl)nc12`, the results for the Activity in experiment [1] and in experiment [2] were 73.7% and 86.3%, respectively. Moreover, the pKi in experiment [3] was below 5.00; in experiment [4], 6.30. Moreover, in experiment [5], the Ratio Ki is above 20.1.

Consider `CCCCCOc1c(OC)ccc2cc(C(=O)NCCCc3ccccc3)c(=O)[nH]c12`, for which the results for the Activity in experiment [1] and in experiment [2] were 51.4% and 104%, respectively. The values for the pKi in experiment [3] and in experiment [4] were 6.49 and 7.99, respectively. In addition, the Ratio Ki in experiment [5] worked out at 31.3.

On to `CCCCCOc1c(OC)ccc2cc(C(=O)NCCc3ccccc3)c(=O)[nH]c12`, for which the Activity in experiment [1] turned out to be 63.4%; in experiment [2] it was 103%. The figures for the pKi in experiment [3] and in experiment [4] were 6.71 and 8.16, respectively. Moreover, the Ratio Ki in experiment [5] was 28.3.

For the origin of these results see ChEMBL document CHEMBL1157654, “Synthesis and in vitro biological evaluation of carbon-11-labeled quinoline derivatives as new candidate PET radioligands for cannabinoid CB2 receptor imaging” (Bioorg Med Chem, 2010).
